Measurements: ChEMBL document CHEMBL2440016, “Targeting the human parasite Leishmania donovani: discovery of a new promising anti-infectious pharmacophore in 3-nitroimidazo[1,2-a]pyridine series” (Bioorg Med Chem, 2013)
pIC50: −log10 of the molar value.

How the values were obtained:
[1] = Selectivity ratio of IC50 for Plasmodium falciparum K1 to IC50 for Leishmania donovani MHOM/IN/00/DEVI promastigotes; assay type: functional
Leishmania donovani [2] = experiment: Antimicrobial activity against Leishmania donovani MHOM/IN/00/DEVI amastigotes infected in mouse J774.1 cells after 120 hrs by microscopic analysis; assay type: functional, organism-based; details: J774.1, 120 h
How it was run: (§1)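 J774A.1 macrophages seeded at 5x10⁴ cells/mL, 24 h at 37 °C, 6% CO2. L. donovani promastigotes acidified 24 h at 27 °C in Schneider 20% FCS pH 5.4, then used to infect at 10:1 for 24 h. Compounds added in duplicate, final DMSO <0.5%, 120 h at 37 °C. Cells methanol-fixed and Giemsa-stained, ≥200 cells counted for % infected. IC50 by non-linear regression, mean of three independent experiments.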

[3] = Cytotoxicity against mouse J774.1 cells after 72 hrs by MTT assay; assay type: cell-based; details: for CC50 at 72 h: J774.1 cells; for CC50: j774.1, 72 h
How it was run: (§2)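 Cells plated in RPMI with 10% FCS, L-glutamine and penicillin/streptomycin, 24 h at 37 °C, 6% CO2. Compound dilutions then added for 72 h. MTT 0.5 mg/mL in PBS for 2 h, formazan dissolved in DMSO, A570 with 630 nm reference. Viability taken as % of untreated control. Doxorubicin served as positive control. CC50 from the dose-response curve.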

[4] = Selectivity ratio of IC50 for Plasmodium falciparum K1 to IC50 for Leishmania infantum MCAN/ES/98/LLM-877 promastigotes; assay type: functional
[5] = Selectivity index, ratio of CC50 for mouse J774.1 cells to IC50 for Leishmania donovani MHOM/IN/00/DEVI; assay type: functional
Leishmania infantum = experiment: Antimicrobial activity against Leishmania infantum MCAN/ES/98/LLM-877 promastigotes after 72 hrs by MTT assay; assay type: functional, organism-based; details: MCAN/ES/98/LLM-877, 72 h
How it was run: (§3)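 Log-phase promastigotes in Schneider's medium with 20% FCS, 2 mM L-glutamine and penicillin/streptomycin, at 10⁶ parasites/mL. Compound dilutions run in duplicate, final DMSO <0.5%, 72 h at 27 °C. MTT 0.5 mg/mL for 6 h at 27 °C, formazan dissolved in DMSO, A570.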

[6] = Selectivity ratio of IC50 for Plasmodium falciparum K1 to IC50 for Leishmania donovani MHOM/IN/00/DEVI amastigotes; assay type: functional
[7] = Selectivity index, ratio of CC50 for human HepG2 cells to IC50 for Leishmania donovani MHOM/IN/00/DEVI; assay type: functional
How it was run: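 SI = HepG2 CC50 / L. donovani IC50.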

Plasmodium falciparum = experiment: Antiplasmodial activity against Plasmodium falciparum K1 infected in human erythrocytes after 72 hrs by SYBR Green I fluorescence assay; assay type: functional, organism-based; details: K1, 72 h
How it was run: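 K1 strain, resistant to chloroquine, pyrimethamine and proguanil, grown in A+ human erythrocytes with RPMI 1640, HEPES, NaHCO3 and 10% A+ serum. Rings synchronized with 5% sorbitol. Compounds tested at 2% hematocrit and 1% parasitaemia, 72 h at 37 °C in 5% O2, 5% CO2, in triplicate. DNA read by SYBR Green I lysis, 15 min, ex 497/em 520 nm. IC50 from three independent experiments.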

[8] = (§4) Cytotoxicity against human HepG2 cells after 72 hrs by MTT assay; assay type: cell-based; details: HepG2 cells; how it was run: as §2
Leishmania donovani [9] = experiment: Antimicrobial activity against Leishmania donovani MHOM/IN/00/DEVI promastigotes after 72 hrs by MTT assay; assay type: functional, organism-based; details: for pIC50: Leishmania donovani, MHOM/IN/00/DEVI, 72 h, read-out: IC50; how it was run: as §3
HepG2 = experiment: as §4; assay type: cell-based; details: hepg2, 72 h; how it was run: as §2
Leishmania donovani [10] = experiment: Antimicrobial activity against Leishmania donovani amastigotes; assay type: functional, organism-based; how it was run: as §1
Leishmania donovani [11] = experiment: Antimicrobial activity against Leishmania donovani promastigotes; assay type: functional, organism-based; how it was run: as §3

| SMILES | CC50 at 72 h [3] | Ratio CC50/IC50 [5] | Ratio CC50/IC50 [7] | CC50 at 72 h [8] | pIC50 (Leishmania donovani [9]) | also measured |
| --- | --- | --- | --- | --- | --- | --- |
| O=[N+]([O-])c1c(CS(=O)(=O)c2ccccc2)nc2c(Br)cc(Br)cn12 | > 25 µM | >13.4 | >17.2 | > 31 µM | 5.74 | Ratio IC50 [1]: 8.9; pIC50 (Leishmania donovani [2]): 5.26; Ratio IC50 [4]: 4.8; pIC50 (Leishmania infantum): 5.48; Ratio IC50 [6]: 3; pIC50 (Plasmodium falciparum): 4.80 |
| N=C(N)c1ccc(OCCCCCOc2ccc(C(=N)N)cc2)cc1 [PENTAMIDINE] | 1 µM | 0.1 | 0.4 |  |  | pIC50 (Leishmania donovani [2]): < 4.70 |
| O=[N+]([O-])c1c(CS(=O)(=O)c2ccccc2)nc2ccc(-c3ccc4ccccc4c3)cn12 |  |  |  |  |  | CC50 [3]: ND(Insoluble); CC50 (HepG2): ND(Insoluble); IC50 (Leishmania donovani [9]): ND(Insoluble) |
| O=S(=O)(Cc1cn2cc(I)ccc2n1)c1ccccc1 | 5.2 µM | <0.1 | <0.1 | 5 µM | < 4.30 |  |
| O=[N+]([O-])c1c(CS(=O)(=O)c2ccccc2)nc2ccc(Cl)cn12 | > 100 µM | >5.5 | >5.5 | > 100 µM | 4.74 |  |
| O=[N+]([O-])c1c(CS(=O)(=O)c2ccc(Cl)cc2)nc2ccc(Br)cn12 | 51.1 µM | 1.1 | 0.12 | 5.5 µM | 4.34 |  |
| O=S(=O)(Cc1cn2cc(Cl)ccc2n1)c1ccc(Cl)cc1 | 68.7 µM | <1.3 | <1.4 | 71.5 µM | < 4.30 |  |
| O=[N+]([O-])c1c(CS(=O)(=O)c2ccc(Br)cc2)nc2ccc(Br)cn12 | 28.2 µM | 1.1 | 1.6 | 39 µM | 4.61 |  |
| O=[N+]([O-])c1c(CS(=O)(=O)c2ccccc2)nc2ccc(I)cn12 | 27 µM | 2.1 | >7.9 | > 100 µM | 4.90 |  |
| O=S(=O)(Cc1cn2cc(Cl)ccc2n1)c1ccccc1 | 13.3 µM | <0.3 | <0.3 | 16.5 µM | < 4.30 |  |
| O=[N+]([O-])c1c(CS(=O)(=O)c2ccc(Cl)cc2)nc2ccc(Cl)cn12 | 42.4 µM | 1.8 | 1.1 | > 25 µM | 4.64 |  |
| CSc1ccc(OCc2ncc([N+](=O)[O-])n2C)cc1 [FEXINIDAZOLE] |  |  |  |  |  | pIC50 (Leishmania donovani [10]): 5.55; pIC50 (Leishmania donovani [11]): 5.25 |
| COc1ccc(Sc2c([N+](=O)[O-])cc(C#N)cc2[N+](=O)[O-])cc1 |  |  |  |  |  | pIC50 (Leishmania donovani [10]): 6.15 |
| O=S(=O)(Cc1cn2cc(Br)ccc2n1)c1ccccc1 | 6.4 µM | <0.1 | 0.15 | 7.3 µM | < 4.30 |  |
| O=[N+]([O-])c1c(CS(=O)(=O)c2ccccc2)nc2ccc(Br)cn12 | 34.3 µM | 2.5 | >7.1 | > 100 µM | 4.85 | pIC50 (Leishmania donovani [2]): < 4.60; pIC50 (Leishmania infantum): < 4.60; pIC50 (Plasmodium falciparum): 4.39 |
| O=[N+]([O-])c1c(CCl)nc2ccccn12 | 4.8 µM | 0.3 | 0.6 | 8.7 µM | 4.82 |  |
| COc1ccc(-c2ccc3nc(CS(=O)(=O)c4ccccc4)c([N+](=O)[O-])n3c2)cc1 |  |  |  |  |  | CC50 [3]: ND(Insoluble); CC50 (HepG2): ND(Insoluble); IC50 (Leishmania donovani [9]): ND(Insoluble) |
| Cc1ccc(S(=O)(=O)Cc2cn3cc(Br)ccc3n2)cc1 | 20.9 µM | <0.4 | <0.6 | 28.9 µM | < 4.30 |  |
| O=[N+]([O-])c1c(CS(=O)(=O)c2ccccc2)nc2ccc(-c3cccc(C(F)(F)F)c3)cn12 |  |  |  |  |  | CC50 [3]: ND(Insoluble); CC50 (HepG2): ND(Insoluble); IC50 (Leishmania donovani [9]): ND(Insoluble) |
| C[C@@H]1[C@H](O)[C@@H](C)/C=C/C=C/C=C/C=C/C=C/C=C/C=C/[C@H](O[C@@H]2O[C@H](C)[C@@H](O)[C@H](N)[C@@H]2O)C[C@@H]2O[C@](O)(C[C@@H](O)C[C@@H](O)[C@H](O)CC[C@@H](O)C[C@@H](O)CC(=O)O[C@H]1C)C[C@H](O)[C@H]2C(=O)O [AMPHOTERICIN B] | 3.1 µM |  |  |  |  | pIC50 (Leishmania donovani [2]): 7.15; pIC50 (Leishmania infantum): 7.40 |
| O=C1C(O)=C([C@H]2CC[C@H](c3ccc(Cl)cc3)CC2)C(=O)c2ccccc21 [ATOVAQUONE] |  |  |  |  |  | pIC50 (Plasmodium falciparum): 8.82 |
| COc1cc(-c2ccc3nc(CS(=O)(=O)c4ccccc4)c([N+](=O)[O-])n3c2)cc(OC)c1OC | 5 µM | <0.1 | <0.7 | 34.7 µM | < 4.30 |  |
| O=S(=O)(Cc1cn2cc(Br)ccc2n1)c1ccc(Cl)cc1 | 43.9 µM | <0.9 | <0.5 | 23 µM | < 4.30 |  |
| CCCCCCCCCCCCCCCCOP(=O)([O-])OCC[N+](C)(C)C [MILTEFOSINE] | 94.6 µM |  |  |  |  | pIC50 (Leishmania donovani [2]): 5.17 |
